Calls of active or inactive are those of the source. No cut-off for these calls is given here.
Columns and labels:
[1] = target: T1, Tyrosinase (Agaricus bisporus) (UniProt O42713); assay: Inhibition of mushroom tyrosinase at 1 g/L using […] as substrate measured after 30 mins
T1 sequence (whole entry): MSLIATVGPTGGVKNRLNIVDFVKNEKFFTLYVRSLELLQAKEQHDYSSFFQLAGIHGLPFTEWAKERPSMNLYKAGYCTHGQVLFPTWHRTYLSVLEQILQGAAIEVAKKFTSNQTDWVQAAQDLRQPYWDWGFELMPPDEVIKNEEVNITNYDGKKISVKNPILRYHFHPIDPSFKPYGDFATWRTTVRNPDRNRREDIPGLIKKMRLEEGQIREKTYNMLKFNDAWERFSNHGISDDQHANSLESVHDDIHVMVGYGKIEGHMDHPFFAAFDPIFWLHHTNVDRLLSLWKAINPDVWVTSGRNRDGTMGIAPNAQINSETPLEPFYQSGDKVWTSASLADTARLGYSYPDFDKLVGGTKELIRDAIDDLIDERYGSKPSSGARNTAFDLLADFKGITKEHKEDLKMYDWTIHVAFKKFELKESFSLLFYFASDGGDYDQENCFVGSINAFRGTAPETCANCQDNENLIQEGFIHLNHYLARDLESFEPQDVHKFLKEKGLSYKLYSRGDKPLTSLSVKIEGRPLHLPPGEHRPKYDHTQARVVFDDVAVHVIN
Summary of the method: (§1)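 Substrate L-tyrosine (0.507 g/L stock in HCl/0.2 M phosphate buffer pH 6.8). Inhibitor stock 1 g/L in DMSO, replaced by DMSO for the reference. Mushroom tyrosinase (200 U/mL stock in 0.2 M phosphate buffer pH 6.8) added last. Incubated 37 °C for 30 min, absorbance read at 475 nm. Percent inhibition from blank-corrected absorbances; triplicate; ferulic acid as positive control.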

[2] = Antioxidant activity assessed as DPPH free radical scavenging activity incubated for 30 mins in dark condition by spectrophotometric analysis; format: functional
Summary of the method: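 Test samples dissolved in absolute ethanol at a range of concentrations; 1 mL mixed with 1 mL 0.2 mM DPPH in ethanol, kept in the dark 30 min, absorbance read at 517 nm against an ethanol blank. L-ascorbic acid as positive control. Triplicate measurements; IC50 taken from the dose-response curve by linear regression interpolation.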

[3] = Antioxidant activity assessed as hydroxyl radical scavenging activity incubated for 1 hr by spectrophotometric analysis; format: functional
Summary of the method: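 Phenanthroline (0.75 mM in ethanol), 0.2 M phosphate buffer pH 7.4, sample in DMSO and 0.75 mM FeSO4 (1 mL each) mixed, then 1 mL 0.01% H2O2 added. Incubated 1 h at 37 °C in a water bath, absorbance read at 536 nm. Triplicate; IC50 (mM) by regression interpolation.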

Tyrosinase = target: T2, Tyrosinase (Agaricus bisporus, UniProt O42713); assay: Inhibition of mushroom tyrosinase using […] as substrate measured after 30 mins; summary of the method: as §1
T2 sequence (O42713 whole entry): T1 sequence (whole entry)

Row | SMILES | inhibition [1] | IC50 [2] [µM] | IC50 [3] [µM] | IC50 (Tyrosinase) [µM]
1 | CCOC(=O)[C@H](CC(C)C)NC(=O)/C=C/c1ccc(OC(C)=O)c(OC)c1 | Active | > 500 |  | 
2 | CCOC(=O)[C@@H](NC(=O)/C=C/c1ccc(OC(C)=O)c(OC)c1)C(C)C | Active | > 500 |  | 
3 | COc1cc(/C=C/C(=O)O)ccc1O [FERULATE] | Active | 35.7 |  | 
4 | CCOC(=O)[C@H](CC(C)C)NC(=O)/C=C/c1ccc(O)c(OC)c1 | Active | 56.1 |  | 
5 | CCOC(=O)[C@H](C)NC(=O)/C=C/c1ccc(O)c(OC)c1 | Active | 46.4 |  | 
6 | CCOC(=O)[C@H](C)NC(=O)/C=C/c1ccc(OC(C)=O)c(OC)c1 | Active | 482 |  | 
7 | COc1cc(/C=C/C(=O)O)ccc1OC(C)=O | Active | > 500 |  | 
8 | CCOC(=O)[C@H](Cc1ccccc1)NC(=O)/C=C/c1ccc(O)c(OC)c1 |  |  |  | < 0.18
9 | CCOC(=O)[C@@H](NC(=O)/C=C/c1ccc(O)c(O)c1)[C@@H](C)CC |  | 43.5 | 411 | 
10 | O=C1O[C@H]([C@@H](O)CO)C(O)=C1O [ASCORBIC ACID] |  | 80.9 | 1620 | 
11 | CCOC(=O)[C@@H](NC(=O)/C=C/c1ccc(O)c(OC)c1)C(C)C | Active | 59.6 |  | 

Continued, values first:

Row | inhibition [1] | IC50 [2] [µM] | IC50 [3] [µM] | IC50 (Tyrosinase) [µM] | SMILES
12 |  | 27.6 | 287 |  | O=C(O)/C=C/c1ccc(O)c(O)c1 [CAFFEIC ACID]
13 |  | 18.6 | 340 |  | CCOC(=O)CNC(=O)/C=C/c1ccc(O)c(O)c1
14 |  | 29.7 | 214 |  | CCOC(=O)[C@H](C)NC(=O)/C=C/c1ccc(O)c(O)c1
15 |  | 19.6 | 348 |  | CCOC(=O)[C@@H](NC(=O)/C=C/c1ccc(O)c(O)c1)C(C)C
16 |  | 33.2 | 292 | > 29 | CCOC(=O)[C@H](Cc1ccccc1)NC(=O)/C=C/c1ccc(O)c(O)c1
17 |  | 28.6 | 373 |  | CCOC(=O)[C@H](CC(C)C)NC(=O)/C=C/c1ccc(O)c(O)c1

— ChEMBL document CHEMBL4396899, “Synthesis of N-hydroxycinnamoyl amide derivatives and evaluation of their anti-oxidative and anti-tyrosinase activities” (Bioorg Med Chem, 2019)
